Laboratory results published in ChEMBL document CHEMBL4828713, “DNA-Encoded Library Hit Confirmation: Bridging the Gap Between On-DNA and Off-DNA Chemistry” (ACS Med Chem Lett, 2021).

Assays:
[1] = molecular target: T1, Receptor-interacting serine/threonine-protein kinase 2 (Homo sapiens, UniProt O43353); assay: Inhibition of RIP2 (unknown origin) by fluorescence polarization based binding assay
[2] = molecular target: T1, Receptor-interacting serine/threonine-protein kinase 2; assay: Inhibition of RIP2 (unknown origin) by biochemical assay
[3] = molecular target: T1, Receptor-interacting serine/threonine-protein kinase 2; assay: Relative binding affinity to RIP2 (unknown origin) by affinity selection mass spectrometry analysis
Summary of the method: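 Test material was freed from the DNA headpiece by cleaving the tetrahydropyranyl linker with 0.1% formic acid at 60 °C for 1 h. The released compound was then tested by affinity selection mass spectrometry, and binding was expressed as relative binding affinity (%RBA).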

[4] = molecular target: T1, Receptor-interacting serine/threonine-protein kinase 2; assay: Inhibition of RIP2 (unknown origin)
TGF-beta receptor type-1 = molecular target: T2, TGF-beta receptor type-1 (Homo sapiens, UniProt P36897); assay: Inhibition of ALK5 (unknown origin)
T2 sequence (P36897 whole entry): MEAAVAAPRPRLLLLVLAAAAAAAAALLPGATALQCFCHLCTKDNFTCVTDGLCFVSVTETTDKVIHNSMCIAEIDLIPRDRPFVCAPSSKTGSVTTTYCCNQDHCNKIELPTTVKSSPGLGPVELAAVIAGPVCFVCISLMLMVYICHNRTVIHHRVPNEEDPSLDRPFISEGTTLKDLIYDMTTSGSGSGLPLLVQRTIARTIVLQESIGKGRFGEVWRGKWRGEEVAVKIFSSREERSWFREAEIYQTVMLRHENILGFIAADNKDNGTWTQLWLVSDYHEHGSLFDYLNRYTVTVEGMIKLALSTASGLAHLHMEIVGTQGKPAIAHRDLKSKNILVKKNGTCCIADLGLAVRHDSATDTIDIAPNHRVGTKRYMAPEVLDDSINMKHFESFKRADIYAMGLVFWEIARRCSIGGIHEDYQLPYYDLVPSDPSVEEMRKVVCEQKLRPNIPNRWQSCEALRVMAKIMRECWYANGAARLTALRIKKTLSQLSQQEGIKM

[5] = molecular target: Epidermal growth factor receptor (Homo sapiens, UniProt P00533); assay: Inhibition of EGFR (unknown origin)
[6] = molecular target: Vascular endothelial growth factor receptor 2 (Homo sapiens, UniProt P35968); assay: Inhibition of VEGFR2 (unknown origin)
Chain of Vascular endothelial growth factor receptor 2 (P35968 whole entry): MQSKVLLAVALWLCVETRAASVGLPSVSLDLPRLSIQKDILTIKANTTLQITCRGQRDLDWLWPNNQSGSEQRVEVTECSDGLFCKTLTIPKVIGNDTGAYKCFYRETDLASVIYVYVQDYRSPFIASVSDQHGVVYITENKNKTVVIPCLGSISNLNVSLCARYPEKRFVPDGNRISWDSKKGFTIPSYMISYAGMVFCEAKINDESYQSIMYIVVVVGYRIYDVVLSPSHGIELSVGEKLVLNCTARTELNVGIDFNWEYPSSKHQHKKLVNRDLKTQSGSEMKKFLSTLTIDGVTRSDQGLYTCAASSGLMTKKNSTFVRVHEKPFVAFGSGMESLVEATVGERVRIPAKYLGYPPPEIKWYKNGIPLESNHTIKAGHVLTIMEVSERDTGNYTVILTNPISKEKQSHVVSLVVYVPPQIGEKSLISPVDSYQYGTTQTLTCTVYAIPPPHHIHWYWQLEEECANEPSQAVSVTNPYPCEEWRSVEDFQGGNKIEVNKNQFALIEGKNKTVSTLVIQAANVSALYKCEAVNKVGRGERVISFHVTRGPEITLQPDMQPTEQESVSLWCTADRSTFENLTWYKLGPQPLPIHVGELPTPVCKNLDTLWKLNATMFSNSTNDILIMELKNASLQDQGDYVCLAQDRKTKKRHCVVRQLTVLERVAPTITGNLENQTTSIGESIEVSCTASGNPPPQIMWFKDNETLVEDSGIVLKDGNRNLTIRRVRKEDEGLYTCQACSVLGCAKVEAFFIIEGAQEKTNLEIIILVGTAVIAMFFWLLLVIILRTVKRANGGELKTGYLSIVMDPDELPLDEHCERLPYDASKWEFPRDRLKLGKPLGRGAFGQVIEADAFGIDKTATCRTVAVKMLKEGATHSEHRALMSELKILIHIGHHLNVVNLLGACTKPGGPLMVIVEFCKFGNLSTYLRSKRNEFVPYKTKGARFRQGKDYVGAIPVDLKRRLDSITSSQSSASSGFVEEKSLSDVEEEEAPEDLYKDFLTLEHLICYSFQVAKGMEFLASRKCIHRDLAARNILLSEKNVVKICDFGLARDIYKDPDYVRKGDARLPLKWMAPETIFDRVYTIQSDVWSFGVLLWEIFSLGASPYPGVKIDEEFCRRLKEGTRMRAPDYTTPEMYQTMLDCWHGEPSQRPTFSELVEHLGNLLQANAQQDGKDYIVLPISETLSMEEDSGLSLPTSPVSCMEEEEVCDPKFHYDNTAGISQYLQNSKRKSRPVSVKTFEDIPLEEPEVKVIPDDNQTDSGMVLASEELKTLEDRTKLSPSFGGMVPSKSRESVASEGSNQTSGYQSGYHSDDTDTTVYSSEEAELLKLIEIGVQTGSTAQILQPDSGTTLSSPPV

T1 sequence (O43353 whole entry): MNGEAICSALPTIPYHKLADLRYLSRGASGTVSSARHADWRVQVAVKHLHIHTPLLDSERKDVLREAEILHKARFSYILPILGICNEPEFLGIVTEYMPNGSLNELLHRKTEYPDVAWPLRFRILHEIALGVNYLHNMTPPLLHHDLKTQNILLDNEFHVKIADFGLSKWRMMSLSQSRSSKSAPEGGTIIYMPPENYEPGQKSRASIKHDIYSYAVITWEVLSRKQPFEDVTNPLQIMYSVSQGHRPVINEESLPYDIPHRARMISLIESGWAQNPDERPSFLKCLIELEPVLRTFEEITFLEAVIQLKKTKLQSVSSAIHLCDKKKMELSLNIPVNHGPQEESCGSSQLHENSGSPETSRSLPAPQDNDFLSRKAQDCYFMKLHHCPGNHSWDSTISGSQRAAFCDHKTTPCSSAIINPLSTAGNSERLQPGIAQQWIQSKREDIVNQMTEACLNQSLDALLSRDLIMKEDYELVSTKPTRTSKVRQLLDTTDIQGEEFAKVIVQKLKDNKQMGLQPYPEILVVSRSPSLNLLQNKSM
Chain of Epidermal growth factor receptor (P00533 whole entry): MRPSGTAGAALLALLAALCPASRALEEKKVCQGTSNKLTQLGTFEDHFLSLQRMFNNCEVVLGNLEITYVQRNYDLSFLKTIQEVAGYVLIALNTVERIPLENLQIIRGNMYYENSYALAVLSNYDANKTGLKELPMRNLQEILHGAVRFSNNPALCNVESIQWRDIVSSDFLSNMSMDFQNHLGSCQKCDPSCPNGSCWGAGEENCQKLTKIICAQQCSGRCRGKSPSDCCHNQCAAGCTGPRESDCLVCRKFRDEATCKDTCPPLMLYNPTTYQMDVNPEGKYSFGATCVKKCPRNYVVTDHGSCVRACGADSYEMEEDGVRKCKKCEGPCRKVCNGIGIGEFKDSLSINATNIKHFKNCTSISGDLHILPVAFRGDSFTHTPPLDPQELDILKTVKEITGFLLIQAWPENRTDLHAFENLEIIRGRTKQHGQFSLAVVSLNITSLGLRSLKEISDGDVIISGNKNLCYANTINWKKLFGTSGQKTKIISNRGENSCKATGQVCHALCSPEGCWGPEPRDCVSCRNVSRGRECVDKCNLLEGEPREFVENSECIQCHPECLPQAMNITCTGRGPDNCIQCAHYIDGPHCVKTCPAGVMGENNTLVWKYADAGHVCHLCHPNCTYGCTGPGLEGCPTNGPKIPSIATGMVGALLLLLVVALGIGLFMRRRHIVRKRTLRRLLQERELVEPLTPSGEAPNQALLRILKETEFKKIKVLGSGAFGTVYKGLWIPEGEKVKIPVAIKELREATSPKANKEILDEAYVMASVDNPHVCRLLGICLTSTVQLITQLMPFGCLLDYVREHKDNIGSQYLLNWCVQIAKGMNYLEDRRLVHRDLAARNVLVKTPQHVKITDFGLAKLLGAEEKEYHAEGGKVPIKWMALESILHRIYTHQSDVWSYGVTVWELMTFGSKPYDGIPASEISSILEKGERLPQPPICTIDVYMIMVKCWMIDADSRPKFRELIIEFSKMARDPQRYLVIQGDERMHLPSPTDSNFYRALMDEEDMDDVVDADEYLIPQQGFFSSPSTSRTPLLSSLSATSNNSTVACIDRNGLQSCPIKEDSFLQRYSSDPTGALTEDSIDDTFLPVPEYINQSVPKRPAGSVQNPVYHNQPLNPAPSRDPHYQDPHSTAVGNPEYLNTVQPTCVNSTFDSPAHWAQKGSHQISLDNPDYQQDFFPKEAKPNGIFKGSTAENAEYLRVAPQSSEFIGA

COCCNC(=O)c1cc(CNc2ccc(Cl)c(O)c2)cc(-c2ccc3c(Cl)ccnc3c2)c1 was tested. Which IC50 [1] did it give?
The IC50 was > 50 µM.

COCCNC(=O)c1cc(CNc2ccc(Cl)c(O)c2)cc(-c2ccc3c(Nc4ccc(Cl)c(O)c4)ccnc3c2)c1 was tested. Which IC50 [2] did it give?
Its IC50 is 0.006 µM.

NC(=O)c1cc(C=O)cc(-c2ccc3c(Nc4ccc5scnc5c4)ccnc3c2)c1 was tested. Which RBA [3] did it give?
Its RBA is 70%.

Which RBA [3] does the source give for NC(=O)c1cc(CNc2ccc3scnc3c2)cc(-c2ccc3c(Nc4ccc5scnc5c4)ccnc3c2)c1 here?
The RBA was 58%.

Which IC50 [4] does the source give for Oc1cc(Nc2ccnc3cc(-c4ccccc4)ccc23)ccc1Cl here?
Its IC50 is 0.006 µM.

And the IC50 (TGF-beta receptor type-1)?
Its IC50 is 0.079 µM.

And the IC50 [5]?
Its IC50 is 0.1 µM.

What about the IC50 [6] of the same compound?
The IC50 was < 0.001 µM.

c1ccc(-c2ccc3c(Nc4ccc5scnc5c4)ccnc3c2)cc1 was tested. Which IC50 [4] did it give?
The IC50 was 0.016 µM.

And the IC50 (TGF-beta receptor type-1)?
The IC50 was 2.5 µM.

What about the IC50 [5] of the same compound?
Its IC50 is 2.5 µM.

And the IC50 [6]?
The IC50 was 0.016 µM.

COCCn1c(-c2cnc(-c3ccc(Cl)cc3)[nH]2)nc2cc(C(=O)NCCO)ccc21 was tested. Which RBA [3] did it give?
Its RBA is 30%.
